Measured values reported in article PMC4160413 (Cancer cell, 2014).
Like-named read-outs stand apart in the source and are kept apart here.

Columns and labels:
MYCN and p-Histone H3 = test: Immunoblot screen of MYCN and p-H3 in Kelly cells; type: cell-based; details: 1 μM, 24 hr
Summary of the method: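 Kelly cells in RPMI with 10% FBS, given one of 32 compounds at 1 μM for 24 hr. Lysis in Cell Signaling buffer with 1% SDS, then sonication and boiling in LDS sample buffer. Immunoblots probed for MYCN, Histone H3, P-Histone H3 (S10), Aurora A and GAPDH. Bands quantified by densitometry and expressed as percent of untreated control.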

SK-N-BE(2) cells = test: Cell cycle by flow cytometry; type: cell-based
Summary of the method: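 SK-N-BE(2) cells in RPMI with 10% FBS, exposed to test compound for the stated time. EdU pulse before harvest: 2 hours per methods, 1 hr in the 6 hr, 1 μM experiment. Detection used the Click-iT EdU flow kit plus propidium iodide staining, read on a FACSCalibur. Gating was done in Cytobank.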

MYCN-Aurora A complex = biological target: T1, MYCN-Aurora A complex (Homo sapiens, UniProt O14965); test: MYCN immunoprecipitation; type: cell-based; details: for dissociation of the MYCN-Aurora A complex: IMR32 cells, 2 hr drug, MG-132 4 hr
T1 sequence (O14965 1-403): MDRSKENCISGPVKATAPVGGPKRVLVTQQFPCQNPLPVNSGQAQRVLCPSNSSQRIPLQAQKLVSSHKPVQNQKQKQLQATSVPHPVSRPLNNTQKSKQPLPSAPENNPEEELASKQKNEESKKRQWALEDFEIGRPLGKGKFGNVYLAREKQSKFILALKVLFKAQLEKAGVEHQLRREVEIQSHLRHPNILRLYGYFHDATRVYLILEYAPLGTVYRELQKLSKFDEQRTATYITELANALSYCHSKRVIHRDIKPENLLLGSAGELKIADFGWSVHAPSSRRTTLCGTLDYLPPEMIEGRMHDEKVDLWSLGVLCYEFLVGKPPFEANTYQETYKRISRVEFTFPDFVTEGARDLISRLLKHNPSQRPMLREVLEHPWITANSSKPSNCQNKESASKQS

[1] = same dose (20 mg/kg); ref Carol et al., 2011; cited from earlier work
[2] = system: panel 169 distinct tumor-derived cell lines; test: Screen of 169 tumor-derived cell lines; type: cell-based; details: for susceptibility of MYCN-amplified versus non-amplified cell lines: 93 lines with MYCN copy number
[3] = system: SK-N-BE(2) MYCN-amplified neuroblastoma cells; test: CyQUANT viability assay, 72 hr, SK-N-BE; type: cell-based; details: read-out: cellular EC50 at 72 hr
[4] = system: Kelly MYCN-amplified neuroblastoma cells; test: CyQUANT viability assay, 72 hr, Kelly; type: cell-based; details: read-out: cellular EC50 at 72 hr
[5] = Pharmacokinetic study in mice; type: in vivo
Summary of the method: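 Test compound formulated at 20 mg/ml in 7.5% DMSO / 92.5% PEG300 and given to mice. Compound levels determined by LC-MS/MS.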

[6] = system: MYCN-amplified SMS-KCN xenografts; test: MYCN-amplified SMS-KCN neuroblastoma xenograft; type: in vivo, mice; details: 60 mg/kg for 2 days
Summary of the method: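 NOD scid gamma mice received 10⁶ SMS-KCN cells in growth media with 50% Geltrex, implanted into the renal capsule. Tumors were palpable at 21 days post implantation. Mice were then dosed at 60 mg/kg for two days, and tumors were harvested and flash frozen. MYCN protein was measured by immunoblot and compared by two-tailed Student's t-test (mean ± SEM).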

[7] = system: MYCN-expressing SHH-subtype medulloblastoma allograft; test: SHH-subtype medulloblastoma subcutaneous allograft; type: in vivo, mice; details: 25 mg/kg twice per week
Summary of the method: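 Homozygous nu/nu mice carried flank subcutaneous allografts of SHH-subtype MYCN-expressing medulloblastoma (10⁶ cells per mouse). Dosing began at 25 mm³ tumor volume (~14 days): vehicle (5% DMSO in PEG300; n=6) or 25 mg/kg (formulated at 7.5 mg/ml; n=4), intraperitoneally twice weekly for up to three weeks. Endpoint was 2.0 cm maximum tumor length. Tumor burden compared by two-tailed t-test, survival by log-rank test.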

[8] = system: GFP- and MYCN-transduced SH-EP neuroblastoma cells; test: Viability of SHEP cells transduced with MYCN or GFP, 72 hr; type: cell-based; details: MYCN- vs GFP-transduced SH-EP
MYCN [9] = test: Immunoblot of MYCN in SHEP cells expressing MYCN WT or T58A/S62A; type: cell-based; details: 24 hr; for wild-type MYCN protein level: SHEP MYCN WT
Aurora A = biological target: T2, Aurora A (Homo sapiens, UniProt O14965, T287D); test: In vitro kinase assay with purified Aurora A protein; type: biochemical; details: structure-activity comparison
T2 sequence (O14965 123-390 T287D): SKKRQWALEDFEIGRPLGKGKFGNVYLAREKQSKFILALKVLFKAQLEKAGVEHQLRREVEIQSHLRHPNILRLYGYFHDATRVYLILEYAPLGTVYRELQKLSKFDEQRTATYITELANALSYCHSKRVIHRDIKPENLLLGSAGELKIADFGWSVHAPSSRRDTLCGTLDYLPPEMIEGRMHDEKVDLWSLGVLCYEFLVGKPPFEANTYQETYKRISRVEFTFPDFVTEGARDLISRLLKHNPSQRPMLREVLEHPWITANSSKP

MYCN [10] = test: Immunoblot of MYCN protein in SK-N-BE; type: cell-based; details: SK-N-BE(2) cells, 1 μM, 24 hr
[11] = CD532 1 μM 4 hr, MLN8237 0.1 μM 4 hr, JQ1 2 μM 24 hr

Row | SMILES | Histone H3 phosphorylation (MYCN and p-Histone H3) | MYCN protein level (MYCN and p-Histone H3) | cell cycle effect (SK-N-BE(2) cells; 1 μM, 4 or 6 hr) | cell cycle effect (SK-N-BE(2) cells; [11]) | dissociation of the MYCN-Aurora A complex (MYCN-Aurora A complex) | susceptibility of MYCN-amplified versus non-amplified cell lines [2] | wild-type MYCN protein level (MYCN [9]) | cell-free potency against Aurora A relative to CD532 (Aurora A) | efficacy against MYCN (MYCN loss) relative to CD532 (MYCN [10]) | other results
1 | COc1cc(Nc2ncc3c(n2)-c2ccc(Cl)cc2C(c2c(F)cccc2OC)=NC3)ccc1C(=O)O [MLN8237] | blocked Histone H3 phosphorylation | very modest effects | G2/M arrest | accumulation of cells in G2 and M phase | only modestly disrupted |  |  |  |  | AUC0-24 [1]: 78.4 µM·h
2 | Cc1sc2c(c1C)C(c1ccc(Cl)cc1)=N[C@@H](CC(=O)OC(C)(C)C)c1nnc(C)n1-2 [JQ1, reference compound] |  |  |  | downregulation of MYCN, blockade of S-phase entry, and accumulation of cells in G0/G1 |  | significantly more susceptible |  |  |  | 
3 | O=C(Nc1ccc(Nc2nccc(Nc3cc(C4CCCC4)[nH]n3)n2)cc1)Nc1cccc(C(F)(F)F)c1 [CD532] |  |  | potent loss of S-phase entry | rapid and potent loss of S-phase | dose-dependent and complete dissociation | significantly more susceptible | dose-dependently decreased |  |  | EC50 [3]: 223 nM; EC50 [4]: 147 nM; serum half-life [5]: ~ 1.5 hr; AUC0-24 ([5]; 20 mg/kg): 27 µM·h; MYCN protein level in xenograft tumors [6]: decreased levels of MYCN protein; tolerability of dosing regimen [7]: without obvious short or long-term toxicity or weight loss; MYCN levels in tumors ([7]; intraperitoneal): substantially reduced MYCN levels; survival ([7]; intraperitoneal): extended survival; tumor burden ([7]; intraperitoneal): reduced tumor burden; MYCN-MAX binding (MYCN-Aurora A complex; specificity control): did not affect; EC50s in cell line panel ([2]; most cell lines): nanomolar range; effect of MYCN transduction on sensitivity [8]: conferred sensitivity; MYCN T58A/S62A protein degradation (MYCN [9]; SHEP MYCN T58A/S62A): less effective
4 | O=C(Nc1ccccc1)Nc1ccc(Nc2nccc(Nc3cc(C4CCCC4)[nH]n3)n2)cc1 [CD25] |  |  |  |  |  |  |  | retained potency | less effective than CD532 | 
5 | Cc1cc(Nc2cc(C3CCCC3)[nH]n2)nc(Nc2ccc(NC(=O)Nc3cccc(C(F)(F)F)c3)cc2)n1 [CD15] |  |  |  |  |  |  |  | maintained | maintained | 
6 | Cc1cc(Nc2cc(N3CCN(C)CC3)nc(Sc3ccc(NC(=O)C4CC4)cc3)n2)[nH]n1 [VX-680] | blocked Histone H3 phosphorylation | very modest effects | G2/M arrest |  |  |  | little effect |  |  | 
